{"source": "paper PMC3457786", "about": "(Journal of chromatography. B, Analytical technologies in …, 2012)", "key": {"HIV-1": {"system": "HIV-1", "details": "ref [14], cited from earlier work"}, "Caco-2 cells [1]": {"system": "Caco-2 cells", "assay": "Cytotoxicity assay", "type": "cell-based", "details": "concentrations up to 500 µM, 24 h"}, "[2]": {"system": "labile iron pool (LIP) in THP-1 cells", "assay": "Calcein-based iron chelation assay", "type": "cell-based, human", "details": "iron-loaded THP-1 cells, 10 µM chelator, SIH as positive control", "method_in_brief": "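THP-1 cells were loaded with ferric sulfate at 25 µM for 1 h (figure legend: iron(II) sulfate at 10 µM for 3 h, 37°C). They then took calcein-AM at 0.2 µM for 10 min at 37°C, were washed and resuspended in PBS. Chelator (10 µM) or SIH (30 µM) was added. Fluorescence (ex 465/em 510 nm) was read immediately in repeated 2-min cycles at 37°C, expressed as (F−Fi)/Fi, with Fi = fluorescence at time 0.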"}, "Caco-2 monolayers [3]": {"system": "Caco-2 monolayers", "assay": "Drug transport", "type": "in vitro ADME, human", "details": "for Papp (× 10^−5) (cm/s) AP-to-BL / Papp (× 10^−5) (cm/s) BL-to-AP: 37°C, 30-120 min, mean ± SD (n=3)"}, "[4]": {"assay": "Stability and isomer conversion of chelator solutions by HPLC", "type": "physicochemical", "details": "resolved by HPLC", "method_in_brief": "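Solutions diluted in HBSS from 100 mM DMSO stocks, sonicated and warmed to 37°C. Stored at 4°C for one week with freeze-thaw, or 4 h at room temperature or 40°C. 50 µM solutions with a 10 µM thiosemicarbazone internal standard injected fresh and after 24 h at 4°C. Reversed-phase F5 column, 40°C, 1 mL/min, 2 mM ammonium acetate/10 mM EDTA–acetonitrile 50:50, pH 5.8, UV 318 nm.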"}, "lung cancer xenografts": {"system": "lung cancer xenografts", "details": "mice, oral route; ref (35); cited from earlier work"}, "Cytotoxicity assay": {"assay": "Cytotoxicity assay", "type": "cell-based", "details": "human"}, "[5]": {"details": "ref [30]; cited from earlier work"}, "Caco-2 cells [6]": {"system": "Caco-2 cells", "details": "Caco-2 cells in vitro; ref [34]; cited from earlier work"}, "Caco-2 monolayers [7]": {"system": "Caco-2 monolayers", "assay": "Lucifer yellow", "type": "in vitro ADME, human", "details": "either direction, at the ends of the experiments"}, "[8]": {"details": "100 µM chelator, Caco-2 monolayers"}, "[9]": {"details": "300 µM chelator, Caco-2 monolayers"}}, "note": "“Also recorded” adds a separate entry of the source. Read-outs that look alike come from different tables or passages of the source."}
{"molecule": "C=CCNC(=S)NN=C(c1ccccc1)c1ccccn1", "note": "[Bp4aT, 2-benzoylpyridine 4-allyl-3-thiosemicarbazone]", "values": [{"measurement": "IC50, inhibition of HIV-1 replication", "setting": "HIV-1; [15]", "result": "nanomolar concentrations"}, {"measurement": "Effect on Caco-2 cell growth / cytotoxicity", "setting": "Caco-2 cells [1]", "result": "little effect; also recorded: no apparent cytotoxicity"}, {"measurement": "Intracellular iron chelation (calcein de-quenching)", "setting": "[2]", "result": "slightly more effective intracellular iron chelators than SIH; also recorded: greater chelation efficacy than Bp4eT"}, {"measurement": "Rnet, ratio of Papp (BL-to-AP) to Papp (AP-to-BL)", "setting": "Caco-2 monolayers [3]; 100 µM chelator", "result": 0.77}, {"measurement": "Papp (× 10^−5) (cm/s) AP-to-BL", "setting": "Caco-2 monolayers [3]; [8]", "result": "1.670 ± 0.016 × 10^−5 cm/s"}, {"measurement": "Papp (× 10^−5) (cm/s) BL-to-AP", "setting": "Caco-2 monolayers [3]; [8]", "result": "1.292 ± 0.282 × 10^−5 cm/s"}, {"measurement": "Rnet, ratio of Papp (BL-to-AP) to Papp (AP-to-BL)", "setting": "Caco-2 monolayers [3]; 300 µM chelator", "result": 0.92}, {"measurement": "Papp (× 10^−5) (cm/s) AP-to-BL", "setting": "Caco-2 monolayers [3]; [9]", "result": "2.756 ± 0.261 × 10^−5 cm/s"}, {"measurement": "Papp (× 10^−5) (cm/s) BL-to-AP", "setting": "Caco-2 monolayers [3]; [9]", "result": "2.534 ± 0.454 × 10^−5 cm/s"}, {"measurement": "Transport of Bp4aT faster than that of Bp4eT", "setting": "Caco-2 monolayers [3]; relative to Bp4eT, Caco-2 monolayers", "result": "approximately 1.5 fold"}, {"measurement": "E/Z isomer formation in aqueous solution", "setting": "[4]", "result": "formed inter-convertible Z and E isomers"}]}
{"molecule": "CCNC(=S)NN=C(c1ccccc1)c1ccccn1", "note": "[Bp4eT, 2-benzoylpyridine 4-ethyl-3-thiosemicarbazone]", "values": [{"measurement": "IC50, inhibition of HIV-1 replication", "setting": "HIV-1; [15]", "result": "nanomolar concentrations"}, {"measurement": "Intracellular iron chelation (calcein de-quenching)", "setting": "[2]", "result": "slightly more effective intracellular iron chelators than SIH"}, {"measurement": "Rnet, ratio of Papp (BL-to-AP) to Papp (AP-to-BL)", "setting": "Caco-2 monolayers [3]; 100 µM chelator", "result": 1.10}, {"measurement": "Papp (× 10^−5) (cm/s) AP-to-BL", "setting": "Caco-2 monolayers [3]; [8]", "result": "0.809 ± 0.119 × 10^−5 cm/s"}, {"measurement": "Papp (× 10^−5) (cm/s) BL-to-AP", "setting": "Caco-2 monolayers [3]; [8]", "result": "0.889 ± 0.196 × 10^−5 cm/s"}, {"measurement": "Rnet, ratio of Papp (BL-to-AP) to Papp (AP-to-BL)", "setting": "Caco-2 monolayers [3]; 300 µM chelator", "result": 0.89}, {"measurement": "Papp (× 10^−5) (cm/s) AP-to-BL", "setting": "Caco-2 monolayers [3]; [9]", "result": "1.819 ± 0.302 × 10^−5 cm/s"}, {"measurement": "Papp (× 10^−5) (cm/s) BL-to-AP", "setting": "Caco-2 monolayers [3]; [9]", "result": "1.627 ± 0.107 × 10^−5 cm/s"}, {"measurement": "E/Z isomer formation in aqueous solution", "setting": "[4]", "result": "formed inter-convertible Z and E isomers"}]}
{"molecule": "CN(C)C(=S)NN=C(c1ccccc1)c1ccccn1", "note": "[Bp44mT, 2-benzoylpyridine-4,4-dimethyl-3-thiosemicarbazone]", "values": [{"measurement": "Efficacy against lung cancer xenografts", "setting": "lung cancer xenografts", "result": "marked efficacy"}]}
{"molecule": "NC(=S)NN=C(c1ccccc1)c1ccccn1", "note": "[BpT, 2-benzoylpyridine thiosemicarbazone]", "values": [{"measurement": "viability at 24 h, 500 µM", "setting": "Cytotoxicity assay", "result": "~70", "unit": "%"}]}
{"molecule": "CC(=O)N(O)CCCCCNC(=O)CCC(=O)N(O)CCCCCNC(=O)CCC(=O)N(O)CCCCCN", "note": "[DFO, desferrioxamine]", "values": [{"measurement": "Absorption through the gastrointestinal tract", "setting": "[5]", "result": "very poor absorption"}]}
{"molecule": "O=C(O)c1ccc(-n2nc(-c3ccccc3O)nc2-c2ccccc2O)cc1", "note": "[ICL670, 4-[3,5-bis-(hydroxyphenyl)-1,2,4-triazol-1-yl]-benzoic acid, reference compound]", "values": [{"measurement": "IC50, inhibition of HIV-1 replication", "setting": "HIV-1; [15]", "result": "high micromolar concentrations"}, {"measurement": "IC50, inhibition of HIV-1 replication", "setting": "HIV-1", "result": "high micromolar range"}, {"measurement": "Papp value", "setting": "Caco-2 cells [6]", "result": "1.66 ± 0.13 × 10^−5 cm/s"}]}
{"molecule": "lucifer yellow [LY]", "values": [{"measurement": "LY recovered from the receiver chambers", "setting": "Caco-2 monolayers [7]", "result": "Less than 2%"}]}
